Reference: ChEMBL document CHEMBL2021854, “2-Aminopyrimidine based 4-aminoquinoline anti-plasmodial agents. Synthesis, biological activity, structure-activity relationship and mode of action studies” (Eur J Med Chem, 2012)

Experiments:
Human betaherpesvirus 5 [1] = test: Antiviral activity against Cytomegalovirus AD-169 infected in HEL cells assessed as inhibition of virus plaque formation after 4 days; format: functional, organism-based; conditions: Human betaherpesvirus 5, AD169, HEL, 96 h
Influenza A virus [2] = test: Antiviral activity against Influenza A virus H3N2 infected in MDCK cells assessed as reduction visual scoring of virus-induced cytopathogenicity after 4 days; format: functional, organism-based; conditions: 96 h
How it was run: (§1)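 MDCK monolayers infected with 100 CCID50 of influenza A (H1N1 or H3N2) or influenza B, with varying compound concentrations. Cytopathicity read when untreated infected controls reached complete CPE.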

MDCK = test: Cytotoxicity against MDCK cells assessed as cell viability by colorimetric formazan-based MTS assay; design: species or system Canis lupus familiaris; conditions: dog, mdck
How it was run: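 Cytotoxicity on MDCK cells; 50% cytotoxic concentration from cell viability measured by colorimetric formazan-based MTS assay.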

Human respirovirus 3 = test: Antiviral activity against Parainfluenza-3 virus infected in african green monkey Vero cells assessed as inhibition of virus-induced cytopathogenicity after 4 days; format: functional, organism-based; conditions: Human respirovirus 3, Vero, 96 h
How it was run: (§2)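 Confluent HEL, Vero or HeLa monolayers were inoculated with 100 CCID50 of virus in the presence of varying concentrations of compound. Cytopathicity was scored when it reached completion in untreated, virus-infected control cultures.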

[3] = tested on: Human immunodeficiency virus 1; test: Antiviral activity against HIV1 infected in human CEM cells assessed as inhibition of virus-induced cytopathic effect after 4 days; format: functional, organism-based; conditions: Human immunodeficiency virus 1, CCRF-CEM, 96 h
How it was run: (§3)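 CEM T-lymphocytes (~3 × 10^5 cells/ml) were infected with HIV-1 IIIB or HIV-2 ROD at ~100 CCID50, then immediately plated with a range of compound concentrations. Giant cell formation was scored microscopically after 4 days at 37 °C. Cytostatic activity was tested in parallel in uninfected CEM cells.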

Influenza B virus [4] = test: Antiviral activity against Influenza B virus infected in MDCK cells assessed as inhibition of virus-induced cytopathogenicity after 4 days by colorimetric formazan-based MTS assay; format: functional, organism-based; conditions: 96 h
[5] = tested on: Vesicular stomatitis virus; test: Antiviral activity against Vesicular stomatitis virus infected in HeLa cells assessed as inhibition of virus-induced cytopathogenicity after 4 days; format: functional, organism-based; conditions: 96 h
How it was run: (§4)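 Confluent HEL or HeLa monolayers infected with 100 CCID50 of virus in the presence of varying compound concentrations.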

Human alphaherpesvirus 2 = test: Antiviral activity against HSV2 G infected in HEL cells assessed as inhibition of virus-induced cytopathogenicity after 4 days; format: functional, organism-based; conditions: Human alphaherpesvirus 2, strain G, 96 h; how it was run: as §2
[6] = tested on: Vesicular stomatitis virus; test: Antiviral activity against Vesicular stomatitis virus infected in HEL cells assessed as inhibition of virus-induced cytopathogenicity after 4 days; format: functional, organism-based; conditions: 96 h; how it was run: as §4
[7] = tested on: Respiratory syncytial virus; test: Antiviral activity against Respiratory syncytial virus infected in human HeLa cells assessed as inhibition of virus-induced cytopathogenicity after 4 days; format: functional, organism-based; conditions: 96 h; how it was run: as §2
[8] = tested on: Mammalian orthoreovirus 1; test: Antiviral activity against Reovirus-1 infected in african green monkey Vero cells assessed as inhibition of virus-induced cytopathogenicity after 4 days; format: functional, organism-based; conditions: Mammalian orthoreovirus 1, Vero, 96 h; how it was run: as §2
[9] = Cytotoxicity against human HEL cells assessed as minimum compound concentration required to causes microscopically detectable alteration of normal cell morphology; format: cell-based
How it was run: (§5)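 Confluent, non-proliferating cell cultures were exposed to the compounds. The endpoint was the minimum concentration producing a microscopically detectable alteration of normal cell morphology.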

Influenza A virus [10] = test: Antiviral activity against Influenza A virus H1N1 infected in MDCK cells assessed as inhibition of virus-induced cytopathogenicity after 4 days by colorimetric formazan-based MTS assay; format: functional, organism-based; conditions: 96 h
Human alphaherpesvirus 1 [11] = test: Antiviral activity against HSV1 KOS infected in HEL cells assessed as inhibition of virus-induced cytopathogenicity after 4 days; format: functional, organism-based; conditions: Human alphaherpesvirus 1, KOS, 96 h; how it was run: as §4
Sindbis virus = test: Antiviral activity against Sindbis virus infected in african green monkey Vero cells assessed as inhibition of virus-induced cytopathogenicity after 4 days; format: functional, organism-based; conditions: 96 h; how it was run: as §2
[12] = Cytotoxicity against MDCK cells assessed as minimum compound concentration required to causes microscopically detectable alteration of normal cell morphology; format: cell-based, Canis lupus familiaris; conditions: dog; how it was run: as §5
[13] = Cytotoxicity against african green monkey Vero cells assessed as minimum compound concentration required to causes microscopically detectable alteration of normal cell morphology; format: cell-based; conditions: chlorocebus sabaeus; how it was run: as §5
[14] = Cytotoxicity against human HeLa cells assessed as minimum compound concentration required to causes microscopically detectable alteration of normal cell morphology; format: cell-based; how it was run: as §5
Human alphaherpesvirus 3 [15] = test: Antiviral activity against thymidine kinase-deficient […] infected in HEL cells assessed as reduction of virus plaque formation after 4 days; format: functional, organism-based; conditions: Human alphaherpesvirus 3, 07-1, HEL, 96 h
Influenza B virus [16] = test: Antiviral activity against Influenza B virus infected in MDCK cells assessed as reduction visual scoring of virus-induced cytopathogenicity after 4 days; format: functional, organism-based; conditions: 96 h; how it was run: as §1
Coxsackievirus B4 [17] = test: Antiviral activity against Coxsackie virus B4 infected in human HeLa cells assessed as inhibition of virus-induced cytopathogenicity after 4 days; format: functional, organism-based; conditions: Enterovirus B, 96 h; how it was run: as §2
[18] = Cytotoxicity against cat CRFK cells assessed as cell viability by colorimetric formazan-based MTS assay; design: species or system Felis catus; conditions: crfk
Human alphaherpesvirus 1 [19] = test: Antiviral activity against thymidine kinase-deficient acyclovir-resistant HSV1 KOS infected in HEL cells assessed as inhibition of virus-induced cytopathogenicity after 4 days; format: functional, organism-based; conditions: Human alphaherpesvirus 1, KOS, 96 h; how it was run: as §4
[20] = tested on: Human immunodeficiency virus 2; test: Antiviral activity against HIV2 infected in human CEM cells assessed as inhibition of virus-induced cytopathic effect after 4 days; format: functional, organism-based; conditions: Human immunodeficiency virus 2, CCRF-CEM, 96 h; how it was run: as §3
Coxsackievirus B4 [21] = test: Antiviral activity against Coxsackie virus B4 infected in african green monkey Vero cells assessed as inhibition of virus-induced cytopathogenicity after 4 days; format: functional, organism-based; conditions: Enterovirus B, 96 h; how it was run: as §2
Plasmodium falciparum [22] = test: Resistant factor, ratio of IC50 for chloroquine-resistant Plasmodium falciparum K1 to IC50 for chloroquine-sensitive Plasmodium falciparum 3D7; format: functional
How it was run: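 Resistance factor computed as IC50 against K1 divided by IC50 against 3D7, both from the [3H]hypoxanthine incorporation assay.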

Felid alphaherpesvirus 1 = test: Antiviral activity against Feline herpesvirus infected in cat CRFK cells assessed as inhibition of virus-induced cytopathic effect after 4 days by colorimetric formazan-based MTS assay; format: functional, organism-based; conditions: Felid alphaherpesvirus 1, CRFK, 96 h
Influenza A virus [23] = test: Antiviral activity against Influenza A virus H3N2 infected in MDCK cells assessed as inhibition of virus-induced cytopathogenicity after 4 days by colorimetric formazan-based MTS assay; format: functional, organism-based; conditions: 96 h
Influenza A virus [24] = test: Antiviral activity against Influenza A virus H1N1 infected in MDCK cells assessed as reduction visual scoring of virus-induced cytopathogenicity after 4 days; format: functional, organism-based; conditions: 96 h; how it was run: as §1
Human betaherpesvirus 5 [25] = test: Antiviral activity against Human cytomegalovirus Davis infected in HEL cells assessed as inhibition of virus plaque formation after 4 days; format: functional, organism-based; conditions: Human betaherpesvirus 5, Davis, 96 h
Plasmodium falciparum [26] = test: Antiplasmodial activity chloroquine-resistant Plasmodium falciparum K1 infected in human A+ erythrocytes assessed as inhibition of [3H]-hypoxanthine incorporation after 24 hrs by scintillation counting; format: functional, organism-based
[27] = Selectivity index, ratio of CC50 for MDCK cells to IC50 for chloroquine-resistant Plasmodium falciparum K1; format: functional
How it was run: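 Selectivity index computed as MTS-based CC50 on MDCK cells divided by IC50 against P. falciparum K1.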

[28] = tested on: Feline infectious peritonitis virus; test: Antiviral activity against FIPV infected in cat CRFK cells assessed as inhibition of virus-induced cytopathic effect after 4 days by colorimetric formazan-based MTS assay; format: functional, cell-based; conditions: Alphacoronavirus 1, CRFK, 96 h
[29] = Inhibition of beta-hematin formation assessed as Ferriprotoporphyrin IX biomineralisation at 1 mg/ml after 24 hrs; format: functional
How it was run: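 Hemin chloride (0.5 mg/ml in DMSO) mixed with 0.5 M sodium acetate buffer pH 4.4 and drug or solvent control, incubated 37 °C for 24 h. Pellet washed with DMSO to remove unreacted hemin, dissolved in 0.1 N NaOH, absorbance read at 405 nm; percent inhibition relative to control. Highest concentration tested 1 mg/ml.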

Punta Toro virus = test: Antiviral activity against Punta Toro virus infected in african green monkey Vero cells assessed as inhibition of virus-induced cytopathogenicity after 4 days; format: functional, organism-based; conditions: 96 h; how it was run: as §2
Human alphaherpesvirus 3 [30] = test: Antiviral activity against […] expressing thymidine kinase infected in HEL cells assessed as reduction of virus plaque formation after 4 days; format: functional, cell-based; conditions: Human alphaherpesvirus 3, strain Oka vaccine, 96 h
Plasmodium falciparum [31] = test: Antiplasmodial activity chloroquine-sensitive Plasmodium falciparum 3D7 infected in human A+ erythrocytes assessed as inhibition of [3H]-hypoxanthine incorporation after 24 hrs by scintillation counting; format: functional, organism-based
HeLa = test: Cytotoxicity against human HeLa cells assessed as cell viability by colorimetric formazan-based MTS assay

Cc1nc(NCCCNc2ccnc3cc(Cl)ccc23)nc(-c2cccc([N+](=O)[O-])c2)c1C(=O)OC(C)C
EC50 (Human betaherpesvirus 5 [1]): > 4 µM | EC50 (Influenza A virus [2]): > 0.16 µM | CC50 (MDCK): 0.5 µM | EC50 (Human respirovirus 3): > 20 µM | EC50 [3]: > 2 µM | EC50 (Influenza B virus [4]): > 0.16 µM | EC50 [5]: > 4 µM | EC50 (Human alphaherpesvirus 2): > 4 µM | EC50 [6]: > 4 µM | EC50 [7]: > 4 µM | EC50 [8]: > 20 µM | MCC [9]: 20 µM | EC50 (Influenza A virus [10]): > 0.16 µM | EC50 (Human alphaherpesvirus 1 [11]): > 4 µM | EC50 (Sindbis virus): > 20 µM | MCC [12]: 800 nM | MCC [13]: 100 µM | MCC [14]: 20 µM | EC50 (Human alphaherpesvirus 3 [15]): > 4 µM | EC50 (Influenza B virus [16]): > 0.16 µM | EC50 (Coxsackievirus B4 [17]): > 4 µM | CC50 [18]: 7.7 µM | EC50 (Human alphaherpesvirus 1 [19]): > 4 µM | EC50 [20]: > 10 µM | EC50 (Coxsackievirus B4 [21]): > 20 µM | Ratio IC50 (Plasmodium falciparum [22]): 0.385 | EC50 (Felid alphaherpesvirus 1): > 4 µM | EC50 (Influenza A virus [23]): > 0.16 µM | EC50 (Influenza A virus [24]): > 0.16 µM | EC50 (Human betaherpesvirus 5 [25]): > 4 µM | IC50 (Plasmodium falciparum [26]): 0.231 µM | Ratio CC50/IC50 [27]: 2.1 | EC50 [28]: > 4 µM | inhibition [29]: 79% | EC50 (Punta Toro virus): > 20 µM | EC50 (Human alphaherpesvirus 3 [30]): 4 µM | IC50 (Plasmodium falciparum [31]): 0.599 µM | CC50 (HeLa): 1.04 µM

Cc1nc(NCCNc2ccnc3cc(Cl)ccc23)nc(-c2ccccc2[N+](=O)[O-])c1C(=O)OC(C)C
EC50 (Human betaherpesvirus 5 [1]): > 20 µM | EC50 (Influenza A virus [2]): > 0.8 µM | CC50 (MDCK): 2.2 µM | EC50 (Human respirovirus 3): > 20 µM | EC50 [3]: > 10 µM | EC50 (Influenza B virus [4]): > 0.8 µM | EC50 [5]: > 100 µM | EC50 (Human alphaherpesvirus 2): > 100 µM | EC50 [6]: > 20 µM | EC50 [7]: > 100 µM | EC50 [8]: > 20 µM | MCC [9]: 100 µM | EC50 (Influenza A virus [10]): > 0.8 µM | EC50 (Human alphaherpesvirus 1 [11]): > 20 µM | EC50 (Sindbis virus): > 20 µM | MCC [12]: ≥ 800 nM | MCC [13]: 100 µM | MCC [14]: > 100 µM | EC50 (Human alphaherpesvirus 3 [15]): > 20 µM | EC50 (Influenza B virus [16]): > 0.8 µM | EC50 (Coxsackievirus B4 [17]): > 100 µM | CC50 [18]: > 100 µM | EC50 (Human alphaherpesvirus 1 [19]): > 20 µM | EC50 [20]: > 2 µM | EC50 (Coxsackievirus B4 [21]): > 20 µM | Ratio IC50 (Plasmodium falciparum [22]): 0.5555 | EC50 (Felid alphaherpesvirus 1): > 100 µM | EC50 (Influenza A virus [23]): > 0.8 µM | EC50 (Influenza A virus [24]): > 0.8 µM | EC50 (Human betaherpesvirus 5 [25]): > 20 µM | IC50 (Plasmodium falciparum [26]): 0.096 µM | Ratio CC50/IC50 [27]: 22.9 | EC50 [28]: > 100 µM | EC50 (Punta Toro virus): > 20 µM | EC50 (Human alphaherpesvirus 3 [30]): > 20 µM | IC50 (Plasmodium falciparum [31]): 0.173 µM | CC50 (HeLa): 24.4 µM
